Results: ChEMBL document CHEMBL5724801, “EUbOPEN Chemogenomics Library - Multiplex” (2024)
Several values for one entry are separate records, joined by “and”; a condition that tells them apart may be missing. Equal values may be shown once.

Tested on: Fibroblast
Assay: Multiplex assay against human fibroblast
Type: toxicity, cell-based
In short: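 With compound added, live cells were imaged on a CQ1 microscope at 37°C and 5% CO2; staining with Hoechst33342, BioTracker Green Microtubule Cytoskeleton Dye, MitoTracker Red and Annexin V Alexa Fluor 680 had been done at seeding. The CellPathfinder machine-learning gating scheme split cells into Hoechst high-intensity objects or normal cells, normal cells into healthy, pyknosed or fragmented nuclei, and pyknosed cells into mitotic or apoptotic. The tubulin, mitochondrial-mass and membrane-permeability phenotypes are per cents of healthy-nucleus cells.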

[1] = 12 h, 1 µM, compound concentration 1 uM
[2] = 12 h, 10 µM, compound concentration 10 uM
[3] = 24 h, 1 µM, compound concentration 1 uM
[4] = 24 h, 10 µM, compound concentration 10 uM
[5] = 48 h, 1 µM, compound concentration 1 uM
[6] = 48 h, 10 µM, compound concentration 10 uM

SMILES: NCCc1cn(S(=O)(=O)c2c(Cl)nc3sccn23)c2ccccc12.O=C(O)C(=O)O
- Population Apoptotic (%) [1]: 45%
- Population Fragmented Nuclei (%) [1]: 20% and 34%
- Population Healthy Nuclei (%) [1]: 65% and 37%
- Population Hoechst High Intensity Objects (%) [1]: 4% and 3%
- Population Membrane Permeable-Phenotype (%) [1]: 0% and 13%
- Population Mitochondria Different-Phenotype (%) [1]: 5% and 8%
- Population Mitotic Cells (%) [1]: 55% and 54%
- Population Normal (%) [1]: 95% and 96%
- Population Pyknosed Nuclei (%) [1]: 14% and 28%
- Population Tubulin-Different-Phenotype (%) [1]: 40% and 62%
- Total Cell Count [1]: 146 and 170
- Population Apoptotic (%) [2]: 78% and 57%
- Population Fragmented Nuclei (%) [2]: 20% and 24%
- Population Healthy Nuclei (%) [2]: 56% and 44%
- Population Hoechst High Intensity Objects (%) [2]: 6%
- Population Membrane Permeable-Phenotype (%) [2]: 0% and 5%
- Population Mitochondria Different-Phenotype (%) [2]: 40% and 34%
- Population Mitotic Cells (%) [2]: 21% and 42%
- Population Normal (%) [2]: 93%
- Population Pyknosed Nuclei (%) [2]: 22% and 30%
- Population Tubulin-Different-Phenotype (%) [2]: 90% and 89%
- Total Cell Count [2]: 177 and 219
- Population Apoptotic (%) [3]: 50% and 46%
- Population Fragmented Nuclei (%) [3]: 21% and 35%
- Population Healthy Nuclei (%) [3]: 64% and 44%
- Population Hoechst High Intensity Objects (%) [3]: 3% and 4%
- Population Membrane Permeable-Phenotype (%) [3]: 0% and 18%
- Population Mitochondria Different-Phenotype (%) [3]: 13% and 11%
- Population Mitotic Cells (%) [3]: 50% and 53%
- Population Normal (%) [3]: 96% and 95%
- Population Pyknosed Nuclei (%) [3]: 13% and 20%
- Population Tubulin-Different-Phenotype (%) [3]: 42% and 70%
- Total Cell Count [3]: 156 and 166
- Population Apoptotic (%) [4]: 77% and 72%
- Population Fragmented Nuclei (%) [4]: 22% and 30%
- Population Healthy Nuclei (%) [4]: 62% and 51%
- Population Hoechst High Intensity Objects (%) [4]: 3% and 7%
- Population Membrane Permeable-Phenotype (%) [4]: 0% and 5%
- Population Mitochondria Different-Phenotype (%) [4]: 58% and 32%
- Population Mitotic Cells (%) [4]: 22% and 27%
- Population Normal (%) [4]: 96% and 92%
- Population Pyknosed Nuclei (%) [4]: 14% and 18%
- Population Tubulin-Different-Phenotype (%) [4]: 89% and 81%
- Total Cell Count [4]: 193 and 237
- Population Apoptotic (%) [5]: 50% and 54%
- Population Fragmented Nuclei (%) [5]: 27% and 38%
- Population Healthy Nuclei (%) [5]: 63% and 47%
- Population Hoechst High Intensity Objects (%) [5]: 4% and 6%
- Population Membrane Permeable-Phenotype (%) [5]: 2% and 9%
- Population Mitotic Cells (%) [5]: 50% and 45%
- Population Normal (%) [5]: 95% and 93%
- Population Pyknosed Nuclei (%) [5]: 9% and 14%
- Population Tubulin-Different-Phenotype (%) [5]: 46% and 58%
- Total Cell Count [5]: 177 and 166
- Population Apoptotic (%) [6]: 85% and 75%
- Population Fragmented Nuclei (%) [6]: 22% and 31%
- Population Healthy Nuclei (%) [6]: 65% and 59%
- Population Hoechst High Intensity Objects (%) [6]: 7% and 3%
- Population Membrane Permeable-Phenotype (%) [6]: 0% and 3%
- Population Mitochondria Different-Phenotype (%) [6]: 43% and 24%
- Population Mitotic Cells (%) [6]: 14% and 25%
- Population Normal (%) [6]: 92% and 96%
- Population Pyknosed Nuclei (%) [6]: 12% and 8%
- Population Tubulin-Different-Phenotype (%) [6]: 92% and 74%
- Total Cell Count [6]: 189 and 241

SMILES: COc1cc(Nc2ncc3c(n2)-c2ccc(Cl)cc2C(c2c(F)cccc2OC)=NC3)ccc1C(=O)O [ALISERTIB]
- Population Apoptotic (%) [1]: 39% and 42%
- Population Fragmented Nuclei (%) [1]: 11% and 18%
- Population Healthy Nuclei (%) [1]: 66% and 47%
- Population Hoechst High Intensity Objects (%) [1]: 1% and 8%
- Population Membrane Permeable-Phenotype (%) [1]: 2% and 7%
- Population Mitochondria Different-Phenotype (%) [1]: 4% and 7%
- Population Mitotic Cells (%) [1]: 60% and 57%
- Population Normal (%) [1]: 98% and 91%
- Population Pyknosed Nuclei (%) [1]: 21% and 33%
- Population Tubulin-Different-Phenotype (%) [1]: 23% and 41%
- Population Apoptotic (%) [2]: 56% and 48%
- Population Fragmented Nuclei (%) [2]: 28% and 35%
- Population Healthy Nuclei (%) [2]: 47% and 30%
- Population Hoechst High Intensity Objects (%) [2]: 13% and 8%
- Population Membrane Permeable-Phenotype (%) [2]: 1% and 4%
- Population Mitochondria Different-Phenotype (%) [2]: 22% and 16%
- Population Mitotic Cells (%) [2]: 43% and 51%
- Population Normal (%) [2]: 86% and 91%
- Population Pyknosed Nuclei (%) [2]: 24% and 33%
- Population Tubulin-Different-Phenotype (%) [2]: 69% and 64%
- Total Cell Count [2]: 209 and 89
- Population Apoptotic (%) [3]: 36% and 48%
- Population Fragmented Nuclei (%) [3]: 12% and 26%
- Population Healthy Nuclei (%) [3]: 69% and 47%
- Population Hoechst High Intensity Objects (%) [3]: 2% and 4%
- Population Membrane Permeable-Phenotype (%) [3]: 2% and 4%
- Population Mitochondria Different-Phenotype (%) [3]: 6%
- Population Mitotic Cells (%) [3]: 63% and 51%
- Population Normal (%) [3]: 97% and 95%
- Population Pyknosed Nuclei (%) [3]: 18% and 26%
- Population Tubulin-Different-Phenotype (%) [3]: 28% and 47%
- Total Cell Count [3]: 123
- Population Apoptotic (%) [4]: 64% and 56%
- Population Fragmented Nuclei (%) [4]: 29% and 45%
- Population Healthy Nuclei (%) [4]: 44% and 36%
- Population Hoechst High Intensity Objects (%) [4]: 13% and 5%
- Population Membrane Permeable-Phenotype (%) [4]: 1% and 0%
- Population Mitochondria Different-Phenotype (%) [4]: 24% and 9%
- Population Mitotic Cells (%) [4]: 35% and 43%
- Population Normal (%) [4]: 86% and 94%
- Population Pyknosed Nuclei (%) [4]: 25% and 18%
- Population Tubulin-Different-Phenotype (%) [4]: 68% and 71%
- Total Cell Count [4]: 191 and 93
- Population Apoptotic (%) [5]: 57% and 38%
- Population Fragmented Nuclei (%) [5]: 15% and 33%
- Population Healthy Nuclei (%) [5]: 65% and 42%
- Population Hoechst High Intensity Objects (%) [5]: 5%
- Population Membrane Permeable-Phenotype (%) [5]: 4% and 7%
- Population Mitochondria Different-Phenotype (%) [5]: 5%
- Population Mitotic Cells (%) [5]: 42% and 61%
- Population Normal (%) [5]: 94%
- Population Pyknosed Nuclei (%) [5]: 19% and 24%
- Population Tubulin-Different-Phenotype (%) [5]: 32% and 54%
- Total Cell Count [5]: 115
- Population Apoptotic (%) [6]: 84% and 66%
- Population Fragmented Nuclei (%) [6]: 38% and 37%
- Population Healthy Nuclei (%) [6]: 35% and 51%
- Population Hoechst High Intensity Objects (%) [6]: 23% and 8%
- Population Membrane Permeable-Phenotype (%) [6]: 5% and 2%
- Population Mitochondria Different-Phenotype (%) [6]: 37% and 15%
- Population Mitotic Cells (%) [6]: 15% and 33%
- Population Normal (%) [6]: 76% and 91%
- Population Pyknosed Nuclei (%) [6]: 26% and 11%
- Population Tubulin-Different-Phenotype (%) [6]: 80% and 65%
- Total Cell Count [6]: 188 and 85
